Laboratory results from ChEMBL document CHEMBL3351917, “Structure-activity relationship study of 4EGI-1, small molecule eIF4E/eIF4G protein-protein interaction inhibitors” (Eur J Med Chem, 2014).
Values joined by “and” are separate entries in the source; they are usually repeats but may differ in a detail not shown here. Equal entries are not always repeated. Active and inactive are the calls of the source. The rule behind the calls is not given here.

molecular target: T1, Eukaryotic translation initiation factor 4E (Homo sapiens, UniProt P06730); assay: Binding affinity to human full length recombinant GST-tagged eIF4E expressed in Escherichia coli BL21(DE3) by intrinsic tryptophan fluorescence quenching method; settings: not given
T1 sequence (P06730 whole entry): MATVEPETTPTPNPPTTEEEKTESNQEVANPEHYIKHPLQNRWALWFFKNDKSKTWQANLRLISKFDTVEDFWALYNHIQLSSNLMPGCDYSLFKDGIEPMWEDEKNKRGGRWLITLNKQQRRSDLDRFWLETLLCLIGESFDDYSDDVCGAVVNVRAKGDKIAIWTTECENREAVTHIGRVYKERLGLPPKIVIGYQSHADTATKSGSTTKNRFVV

| SMILES | Kd |
| --- | --- |
| Nc1ccc(C/C(=N/Nc2nc(-c3ccc(Cl)c(Cl)c3)cs2)C(=O)O)cc1[N+](=O)[O-] | 5.01 µM |
| O=C(O)/C(Cc1ccccc1[N+](=O)[O-])=N\Nc1nc(-c2ccc(O)cc2)cs1 | 36.6 µM |

tested on: not listed separately; assay: Retention time of the compound in 30 to 100% ACN/Water/0.1%TFA by RP-HPLC analysis; type: physicochemical; settings: buffer
In short: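 Reverse-phase HPLC, 30 to 100% ACN/water/0.1% TFA gradient in 25 min; retention times and E/Z ratios determined on the reaction mixture.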

| SMILES | Retention time | Retention_time |
| --- | --- | --- |
| O=C(O)/C(Cc1ccc(C(=O)O)cc1[N+](=O)[O-])=N\Nc1nc(-c2ccc(Cl)c(Cl)c2)cs1 | 12.5 min | – |
| O=C(O)/C(Cc1ccc(Br)cc1[N+](=O)[O-])=N/Nc1nc(-c2ccc(Cl)c(Cl)c2)cs1 | – | 15.542 min |
| Nc1ccc(C/C(=N/Nc2nc(-c3ccc(Cl)c(Cl)c3)cs2)C(=O)O)cc1 | – | 5.328 min |
| Nc1ccc(C/C(=N/Nc2nc(-c3ccc(Cl)c(Cl)c3)cs2)C(=O)O)cc1[N+](=O)[O-] | – | 15.09 min |
| Nc1ccc(C/C(=N\Nc2nc(-c3ccc(Cl)c(Cl)c3)cs2)C(=O)O)cc1[N+](=O)[O-] | – | 12.3 min |
| O=C(O)/C(Cc1ccc(C(=O)O)cc1[N+](=O)[O-])=N/Nc1nc(-c2ccc(Cl)c(Cl)c2)cs1 | – | 11.814 min |
| [N-]=[N+]=Nc1ccc(-c2csc(N/N=C(/Cc3ccccc3[N+](=O)[O-])C(=O)O)n2)cc1 | – | 13.435 min |
| O=C(O)/C(Cc1ccccc1[N+](=O)[O-])=N\Nc1nc(-c2ccc(N3CCCC3)cc2)cs1 (mixture of isomers) | – | 8.828 min |
| [N-]=[N+]=Nc1ccc(-c2csc(N/N=C(\Cc3ccccc3[N+](=O)[O-])C(=O)O)n2)cc1 | – | 11.722 min |
| O=C(O)/C(Cc1ccccc1[N+](=O)[O-])=N/Nc1nc(-c2ccc(Br)cc2)cs1 | – | 10 min |
| O=C(O)/C(Cc1ccccc1[N+](=O)[O-])=N\Nc1nc(-c2ccc(Br)cc2)cs1 | – | 12.48 min |
| O=C(O)/C(Cc1ccccc1[N+](=O)[O-])=N/Nc1nc(-c2ccc3ccccc3c2)cs1 | – | 11.72 min |

tested on: not listed separately; assay: Retention time of the compound in 0 to 100% ACN/Water/0.1%TFA by RP-HPLC analysis; type: physicochemical; settings: buffer
In short: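 Reverse-phase HPLC, linear gradient 0 to 100% ACN/water/0.1% TFA over 25 min; isomer retention times and ratios measured in the reaction mixture.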

| SMILES | Retention_time |
| --- | --- |
| O=C(O)/C(Cc1ccc(O)cc1)=N\Nc1nc(-c2ccc(Cl)c(Cl)c2)cs1 | 18.74 min |
| O=C(O)/C(Cc1ccccc1[N+](=O)[O-])=N/Nc1nc(-c2ccccc2)cs1 | 15.8 min |
| O=C(O)/C(Cc1ccccc1[N+](=O)[O-])=N\Nc1nc(-c2ccccc2)cs1 | 16.98 min |
| O=C(O)/C(Cc1ccc(O)cc1)=N/Nc1nc(-c2ccc(Cl)c(Cl)c2)cs1 | 16.63 min |

tested on: not listed separately; assay: Retention time of the compound in 0 to 70% ACN/Water/0.1%TFA by RP-HPLC analysis; type: physicochemical; settings: buffer

| SMILES | Retention_time |
| --- | --- |
| Nc1ccc(-c2csc(N/N=C(/Cc3ccccc3[N+](=O)[O-])C(=O)O)n2)cc1 | 12.98 min |
| Nc1ccc(-c2csc(N/N=C(\Cc3ccccc3[N+](=O)[O-])C(=O)O)n2)cc1 | 11.06 min |
| O=C(O)/C(Cc1ccccc1[N+](=O)[O-])=N/Nc1nc(-c2ccc(O)cc2)cs1 | 16.48 min |
| O=C(O)/C(Cc1ccccc1[N+](=O)[O-])=N/Nc1nc(-c2ccccc2)cs1 | 15.796 min and 16.484 min |
| O=C(O)/C(Cc1ccccc1[N+](=O)[O-])=N\Nc1nc(-c2ccccc2)cs1 | 12.958 min |
| O=C(O)/C(Cc1ccccc1[N+](=O)[O-])=N\Nc1nc(-c2ccc(O)cc2)cs1 | 16.47 min |
| O=C(O)/C(Cc1ccccc1[N+](=O)[O-])=N/Nc1nc(-c2ccc(C(=O)O)cc2)cs1 | 14.54 min |
| O=C(O)/C(Cc1ccccc1[N+](=O)[O-])=N\Nc1nc(-c2ccc(C(=O)O)cc2)cs1 | 16.77 min |

molecular target: T1, Eukaryotic translation initiation factor 4E; assay: Inhibition of eIF4E/eIF4G interaction in human CRL2813 cells assessed as reduction of eIF4E/eIF4G complex at 30 uM after 6 hrs by Western blotting analysis relative to control; type: cell-based; settings: not given
In short: (§1)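 CRL-2813 melanoma cells incubated 6 h with 30 µM compound or DMSO vehicle, harvested, lysed by freeze-thaw; lysate bound to m7GTP-Sepharose 1 h at 4°C, beads washed, eluted with free m7GTP; retentate resolved by SDS-PAGE and immunoblotted for eIF4E, eIF4G (monoclonal) and 4E-BP1 (polyclonal). Blots quantified; mean of three independent pull-downs, error ±S.E.M.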

| SMILES | inhibition |
| --- | --- |
| Nc1ccc(C/C(=N/Nc2nc(-c3ccc(Cl)c(Cl)c3)cs2)C(=O)O)cc1[N+](=O)[O-] | Active |

tested on: not listed separately; assay: Retention time of the compound in 50 to 100% ACN/Water/0.1%TFA by RP-HPLC analysis; type: physicochemical; settings: buffer
In short: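 RP-HPLC run with a 50 to 100% ACN/water/0.1% TFA gradient over 25 min; retention times and isomer ratios taken from the reaction mixture.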

| SMILES | Retention_time |
| --- | --- |
| O=C(O)/C(Cc1ccc(F)c([N+](=O)[O-])c1)=N\Nc1nc(-c2ccc(Cl)c(Cl)c2)cs1 | 8.4 min |
| O=C(O)/C(Cc1ccccc1[N+](=O)[O-])=N\Nc1nc(-c2ccc(N3CCOCC3)cc2)cs1 | 12.32 min |
| O=C(O)/C(Cc1ccc(O)c([N+](=O)[O-])c1)=N/Nc1nc(-c2ccc(Cl)c(Cl)c2)cs1 | 7.82 min |
| O=C(O)/C(Cc1ccc(C(=O)O)cc1)=N/Nc1nc(-c2ccc(Cl)c(Cl)c2)cs1 | 5.62 min |
| O=C(O)/C(Cc1ccccc1)=N/Nc1nc(-c2ccc(Cl)c(Cl)c2)cs1 | 8.7 min |
| O=C(O)/C(Cc1ccc(Cl)cc1)=N\Nc1nc(-c2ccc(Cl)c(Cl)c2)cs1 | 10.09 min |
| O=C(O)/C(Cc1ccccc1[N+](=O)[O-])=N/Nc1nc(-c2ccc(N3CCOCC3)cc2)cs1 | 15.082 min |
| O=C(O)/C(Cc1ccc([N+](=O)[O-])cc1)=N/Nc1nc(-c2ccc(Cl)c(Cl)c2)cs1 | 8.16 min |
| Nc1ccc(C/C(=N/Nc2nc(-c3ccc(Cl)c(Cl)c3)cs2)C(=O)O)cc1[N+](=O)[O-] | 15.08 min |
| O=C(O)/C(Cc1ccc(F)cc1)=N/Nc1nc(-c2ccc(Cl)c(Cl)c2)cs1 | 7.47 min |
| O=C(O)/C(Cc1ccccc1[N+](=O)[O-])=N\Nc1nc(-c2ccc(-c3ccccc3)cc2)cs1 | 7.23 min |
| O=C(O)/C(Cc1ccccc1[N+](=O)[O-])=N\Nc1nc(-c2ccc(C3CCCCC3)cc2)cs1 | 11.636 min |
| O=C(O)/C(Cc1ccc(C(F)(F)F)cc1)=N/Nc1nc(-c2ccc(Cl)c(Cl)c2)cs1 | 10.59 min |
| O=C(O)/C(Cc1ccccc1[N+](=O)[O-])=N\Nc1nc(-c2ccc(Cl)c(Cl)c2)cs1 | 13.69 min |
| O=C(O)/C(Cc1ccc(Cl)c([N+](=O)[O-])c1)=N\Nc1nc(-c2ccc(Cl)c(Cl)c2)cs1 | 9.449 min |
| O=C(O)/C(Cc1ccc(O)cc1)=N\Nc1nc(-c2ccc(Cl)c(Cl)c2)cs1 | 14.28 min |
| COc1ccc(C/C(=N/Nc2nc(-c3ccc(Cl)c(Cl)c3)cs2)C(=O)O)cc1[N+](=O)[O-] | 10.68 min |

| SMILES | Retention_time |
| --- | --- |
| O=C(O)/C(Cc1ccc(C(F)(F)F)cc1)=N\Nc1nc(-c2ccc(Cl)c(Cl)c2)cs1 | 10.53 min |
| O=C(O)/C(Cc1ccc(C(=O)O)cc1)=N\Nc1nc(-c2ccc(Cl)c(Cl)c2)cs1 | 8.13 min |
| O=C(O)/C(Cc1ccc(Cl)c([N+](=O)[O-])c1)=N/Nc1nc(-c2ccc(Cl)c(Cl)c2)cs1 | 9.437 min |
| O=C(O)/C(Cc1cccc([N+](=O)[O-])c1)=N/Nc1nc(-c2ccc(Cl)c(Cl)c2)cs1 | 7.19 min |
| O=C(O)/C(Cc1ccc(F)cc1)=N\Nc1nc(-c2ccc(Cl)c(Cl)c2)cs1 | 7.92 min |
| O=C(O)/C(Cc1ccc(O)c([N+](=O)[O-])c1)=N\Nc1nc(-c2ccc(Cl)c(Cl)c2)cs1 | 7.82 min |
| O=C(O)/C(Cc1ccccc1[N+](=O)[O-])=N\Nc1nc(-c2ccc3ccccc3c2)cs1 | 5.899 min |
| COc1ccc(C/C(=N\Nc2nc(-c3ccc(Cl)c(Cl)c3)cs2)C(=O)O)cc1[N+](=O)[O-] | 8.007 min |
| O=C(O)/C(Cc1ccc(F)c([N+](=O)[O-])c1)=N/Nc1nc(-c2ccc(Cl)c(Cl)c2)cs1 | 15.54 min |
| O=C(O)/C(Cc1ccc(O)cc1)=N/Nc1nc(-c2ccc(Cl)c(Cl)c2)cs1 | 14.28 min |
| O=C(O)/C(Cc1ccccc1)=N\Nc1nc(-c2ccc(Cl)c(Cl)c2)cs1 | 10.56 min |
| O=C(O)/C(Cc1ccccc1[N+](=O)[O-])=N/Nc1nc(-c2ccc(C3CCCCC3)cc2)cs1 | 12.013 min |
| O=C(O)/C(Cc1ccccc1[N+](=O)[O-])=N/Nc1nc(-c2ccc(Cl)c(Cl)c2)cs1 | 8.68 min |
| O=C(O)/C(Cc1ccccc1[N+](=O)[O-])=N/Nc1nc(-c2ccc3ccccc3c2)cs1 | 7.27 min |
| O=C(O)/C(Cc1cccc([N+](=O)[O-])c1)=N\Nc1nc(-c2ccc(Cl)c(Cl)c2)cs1 | 8.36 min |
| O=C(O)/C(Cc1ccc([N+](=O)[O-])cc1)=N\Nc1nc(-c2ccc(Cl)c(Cl)c2)cs1 | 8.01 min |

molecular target: T1, Eukaryotic translation initiation factor 4E; assay: Inhibition of eIF4E/eIF4G interaction in human CRL2813 cells assessed as increase in eIF4E/BP1 complex at 30 uM after 6 hrs by Western blotting analysis relative to control; type: cell-based; settings: not given; in short: as §1

| SMILES | inhibition |
| --- | --- |
| Nc1ccc(C/C(=N/Nc2nc(-c3ccc(Cl)c(Cl)c3)cs2)C(=O)O)cc1[N+](=O)[O-] | Active |
